Laboratory results taken from ChEMBL document CHEMBL4627345, “Anti-inflammatory effect and inhibition of nitric oxide production by targeting COXs and iNOS enzymes with the 1,2-diphenylbenzimidazole pharmacophore” (Bioorg Med Chem, 2020).
Active and inactive are the calls of the source. The rule behind the calls is not given here.

Assays:
[1] = molecular target: T1, Nitric oxide synthase, inducible (Mus musculus) (UniProt P29477); test: Inhibition of iNOS in mouse macrophages assessed as reduction in LPS-induced nitric oxide production at 100 uM incubated for overnight by griess assay relative to control
T1 sequence (whole entry): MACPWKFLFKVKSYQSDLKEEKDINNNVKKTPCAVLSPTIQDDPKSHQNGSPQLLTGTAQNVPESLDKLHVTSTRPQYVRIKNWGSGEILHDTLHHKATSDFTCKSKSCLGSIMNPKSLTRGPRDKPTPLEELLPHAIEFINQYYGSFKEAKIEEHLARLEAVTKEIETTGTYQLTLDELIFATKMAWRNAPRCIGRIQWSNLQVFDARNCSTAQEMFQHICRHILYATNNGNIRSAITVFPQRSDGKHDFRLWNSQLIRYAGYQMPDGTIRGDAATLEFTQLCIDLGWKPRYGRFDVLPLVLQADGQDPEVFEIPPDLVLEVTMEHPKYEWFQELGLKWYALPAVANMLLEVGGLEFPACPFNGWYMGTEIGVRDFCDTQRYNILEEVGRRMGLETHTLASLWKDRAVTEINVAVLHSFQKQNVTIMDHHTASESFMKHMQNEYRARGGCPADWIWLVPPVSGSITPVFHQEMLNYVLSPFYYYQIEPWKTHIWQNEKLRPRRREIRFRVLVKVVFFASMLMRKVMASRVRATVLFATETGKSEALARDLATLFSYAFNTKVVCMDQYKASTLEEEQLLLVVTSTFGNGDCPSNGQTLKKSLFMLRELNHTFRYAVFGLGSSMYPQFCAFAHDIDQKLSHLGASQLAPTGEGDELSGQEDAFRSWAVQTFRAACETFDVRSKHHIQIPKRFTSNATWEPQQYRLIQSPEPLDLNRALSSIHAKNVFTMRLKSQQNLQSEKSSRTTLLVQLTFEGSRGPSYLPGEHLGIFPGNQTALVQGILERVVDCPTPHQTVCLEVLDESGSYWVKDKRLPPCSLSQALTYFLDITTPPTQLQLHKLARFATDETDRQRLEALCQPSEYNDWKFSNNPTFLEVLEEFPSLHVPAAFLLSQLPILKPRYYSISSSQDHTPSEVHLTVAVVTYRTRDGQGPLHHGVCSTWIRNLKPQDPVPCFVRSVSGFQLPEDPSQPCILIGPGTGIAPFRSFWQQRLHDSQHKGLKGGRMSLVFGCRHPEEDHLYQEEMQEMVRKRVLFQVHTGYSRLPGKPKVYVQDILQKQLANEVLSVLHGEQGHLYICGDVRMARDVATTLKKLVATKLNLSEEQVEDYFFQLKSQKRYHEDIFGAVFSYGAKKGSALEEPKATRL
How it was run: (§1)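 Murine macrophages seeded at 4 x10^4 per well with compound at 50 or 100 µM, with or without LPS (100 ng/mL), overnight under standard conditions. Supernatant mixed 1:1 with Griess reagent and read at 570 nm. Nitrite quantified from a NaNO2 standard curve. Triplicates in three independent experiments.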

[2] = molecular target: T2, Prostaglandin G/H synthase 1 (Bos taurus) (UniProt O62664); test: Inhibition of bovine COX1 at 100 uM using arachidonic acid as substrate preincubated for 5 mins followed by substrate addition and measured after 5 mins by […]-based fluorescence assay relative to control
T2 sequence (whole entry): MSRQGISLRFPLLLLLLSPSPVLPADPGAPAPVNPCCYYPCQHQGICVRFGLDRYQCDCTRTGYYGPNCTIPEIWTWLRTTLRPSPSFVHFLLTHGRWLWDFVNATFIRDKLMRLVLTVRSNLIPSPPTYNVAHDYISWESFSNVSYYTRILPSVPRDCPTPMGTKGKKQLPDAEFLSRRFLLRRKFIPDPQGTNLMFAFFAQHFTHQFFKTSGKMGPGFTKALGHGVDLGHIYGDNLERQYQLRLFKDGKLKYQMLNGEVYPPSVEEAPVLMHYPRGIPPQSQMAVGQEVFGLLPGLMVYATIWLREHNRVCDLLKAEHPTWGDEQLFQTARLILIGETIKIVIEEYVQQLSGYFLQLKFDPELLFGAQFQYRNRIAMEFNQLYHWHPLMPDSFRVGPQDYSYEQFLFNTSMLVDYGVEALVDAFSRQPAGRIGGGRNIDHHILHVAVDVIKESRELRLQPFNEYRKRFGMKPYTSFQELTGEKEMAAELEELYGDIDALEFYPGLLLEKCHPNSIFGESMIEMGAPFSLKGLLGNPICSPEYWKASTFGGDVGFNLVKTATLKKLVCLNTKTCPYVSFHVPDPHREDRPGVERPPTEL
How it was run: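 Bovine COX-1 preincubated 5 min in buffer with compound (100 µM) or SC-560 as reference. ADHP and arachidonic acid then added, and resorufin fluorescence read after 5 min (ex 530–540 / em 585–595 nm). Resorufin arises from ADHP reacting with the COX-derived PGG2.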

Rattus norvegicus = test: Antiinflammatory activity in Wistar rat assessed as inhibition of carrageenan-induced paw edema formation at 100 mg/kg, po administered 1 hr before carrageenan stimulation and measured after up to 6 hrs relative to control; type: functional
How it was run: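 Male Wistar rats (250–300 g), N = 5 per group, dosed orally 1 h before 0.1 mL of 1% carrageenan in physiological saline was injected into the right paw. Paw volume was read by plethysmometer at 0, 1, 2, 3, 4, 5 and 6 h. Edema was taken as the right-minus-left paw volume difference. % inhibition = (untreated − treated)/untreated × 100 at each time point.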

[3] = Cytotoxicity against mouse RAW264.7 cells assessed as cell viability at 100 uM measured after 24 hrs by MTT assay relative to control; type: cell-based; settings: read-out: Activity
How it was run: (§2)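 RAW 264.7 murine macrophages grown in RPMI-1640 with 10% heat-inactivated FBS at 37 °C, 5% CO2. Cells seeded at 4 x10^4 per well and exposed 24 h to 0–500 µM compound (DMSO 0.2% final). Medium replaced with 0.5 mg/mL MTT for 4 h, formazan dissolved in isopropanol, absorbance read at 570 nm. Triplicates in three independent experiments.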

[4] = molecular target: T3, Prostaglandin G/H synthase 2 (Homo sapiens, UniProt P35354); test: Inhibition of human recombinant COX-2 using arachidonic acid as substrate preincubated for 15 mins followed by substrate addition and measured after 5 mins by […]-based fluorescence assay
T3 sequence (P35354 whole entry): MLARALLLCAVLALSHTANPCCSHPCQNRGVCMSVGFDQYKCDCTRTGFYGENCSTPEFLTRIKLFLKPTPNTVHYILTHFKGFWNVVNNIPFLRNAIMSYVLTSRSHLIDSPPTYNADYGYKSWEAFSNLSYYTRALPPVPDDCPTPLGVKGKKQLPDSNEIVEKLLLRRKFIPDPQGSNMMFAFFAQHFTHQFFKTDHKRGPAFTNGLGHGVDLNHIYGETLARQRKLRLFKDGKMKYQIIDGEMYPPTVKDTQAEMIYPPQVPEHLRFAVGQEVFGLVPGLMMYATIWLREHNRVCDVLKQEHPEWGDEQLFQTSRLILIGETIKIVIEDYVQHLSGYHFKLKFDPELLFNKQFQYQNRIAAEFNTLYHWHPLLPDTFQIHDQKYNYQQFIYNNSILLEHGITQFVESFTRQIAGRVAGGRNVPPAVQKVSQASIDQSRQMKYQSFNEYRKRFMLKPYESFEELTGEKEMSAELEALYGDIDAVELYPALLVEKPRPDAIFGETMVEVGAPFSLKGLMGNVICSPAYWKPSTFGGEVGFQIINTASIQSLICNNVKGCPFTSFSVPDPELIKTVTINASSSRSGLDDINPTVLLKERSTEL
How it was run: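 Human recombinant COX-2 preincubated 15 min in buffer with compound (100 µM) or DuP-697 as reference. ADHP and arachidonic acid then added, and resorufin fluorescence read after 5 min (ex 530–540 / em 585–595 nm).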

[5] = Cytotoxicity against mouse RAW264.7 cells assessed as cell viability at 500 uM measured after 24 hrs by MTT assay relative to control; type: cell-based; settings: read-out: Activity; how it was run: as §2
[6] = molecular target: T1, Nitric oxide synthase, inducible (Mus musculus); test: Inhibition of iNOS in mouse macrophages assessed as reduction in LPS-induced nitric oxide production at 50 uM incubated for overnight by griess assay relative to control; how it was run: as §1
[7] = Selectivity index, ratio of inhibition of human recombinant COX-2 at 100 uM to inhibition of bovine COX-1 at 100 uM
How it was run: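 SI is COX-2/COX-1 activity ratio. Percent inhibition at 100 µM: human recombinant COX-2 (15 min preincubation) and bovine COX-1 (5 min preincubation). Fluorometric ADHP/arachidonic acid read-out after 5 min.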

RAW264.7 = test: Cytotoxicity against mouse RAW264.7 cells assessed as reduction in cell viability at 500 uM measured after 24 hrs by MTT assay; type: cell-based; settings: raw264.7, 24 h; how it was run: as §2

## Nc1ccc(-c2nc3ccccc3n2-c2ccc(N)cc2)cc1
[1]
  inhibition: 44.1%
[2]
  inhibition: 29.7%
Rattus norvegicus
  inhibition: Active
[3]
  viability at 24 h, 100 µM: > 90%
[4]
  IC50: 173 µM
[5]
  viability at 24 h, 500 µM: ≥ 80%
[6]
  inhibition: 42.5%
[7]
  Selectivity Index: 1.55

## O=[N+]([O-])c1ccc(-c2nc3ccccc3n2-c2ccc([N+](=O)[O-])cc2)cc1
[1]
  inhibition: 33.8%
[2]
  inhibition: 29.3%
Rattus norvegicus
  inhibition in vivo at 100 mg/kg: 42%
[3]
  viability at 24 h, 100 µM: ≤ 90%
[5]
  viability at 24 h, 500 µM: ≤ 90%
[6]
  inhibition: 22.4%
[7]
  Selectivity Index: 1.63

## CC(=O)Nc1ccc(-c2nc3ccccc3n2-c2ccc(NC(C)=O)cc2)cc1
[1]
  inhibition: 15.3%
[2]
  inhibition: 59.5%
Rattus norvegicus
  inhibition: Active
[3]
  viability at 24 h, 100 µM: > 90%
[6]
  inhibition: 10.1%
[7]
  Selectivity Index: 0.53

## CC(=O)Nc1ccc(-n2c(-c3ccc(Cl)cc3)nc3ccccc32)cc1
[1]
  inhibition: 86.4%
[2]
  inhibition: 47.4%
Rattus norvegicus
  inhibition: Active
[3]
  viability at 24 h, 100 µM: > 90%
[6]
  inhibition: 75.9%
[7]
  Selectivity Index: 0.51

## N#Cc1ccc(-c2nc3ccccc3n2-c2ccc([N+](=O)[O-])cc2)cc1
[1]
  inhibition: 46%
[2]
  inhibition: 29%
Rattus norvegicus
  inhibition: Active
RAW264.7
  Activity: Toxic
[3]
  viability at 24 h, 100 µM: > 90%
[6]
  inhibition: 24.4%
[7]
  Selectivity Index: 1.63

## Cc1ccc(-c2ncc(Cl)cc2-c2ccc(S(C)(=O)=O)cc2)cn1 [ETORICOXIB]
[1]
  inhibition: 87.3%
[2]
  inhibition: 23.4%
Rattus norvegicus
  inhibition in vivo at 100 mg/kg: 35%
[6]
  inhibition: 79.8%
[7]
  Selectivity Index: 2.68

## Nc1ccc(-n2c(-c3ccc(Br)cc3)nc3ccccc32)cc1
[1]
  inhibition: 74.2%
[2]
  inhibition: 62.3%
Rattus norvegicus
  inhibition: Active
[3]
  viability at 24 h, 100 µM: > 90%
[5]
  viability at 24 h, 500 µM: ≥ 80%
[6]
  inhibition: 62.5%
[7]
  Selectivity Index: 0.11
